Source: ChEMBL document CHEMBL3271961, “Dibenztroponeacetic and -propionic acids. Potent new antiinflammatory agents” (1977)

Tests used:
Rattus norvegicus [1] = experiment: Antiinflammatory activity in rat assessed as inhibition of carrageenan-induced paw edema administered into pad of right hind paw 1 hr before carrageenan challenge measured after 4 hrs relative to phenylbutazone; assay type: functional; conditions: in the assay text read “administered po” for “administered into pad of right hind paw”
How it was run: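 Female rats, 80-90 g, gavaged with test material in 1 mL aqueous vehicle. One hour later, 0.05 mL of 1% carrageenan in 0.9% NaCl injected into the right hind paw pad. Rats killed 4 h after dosing. Both hind paws weighed, and the percent weight increase of the inflamed paw calculated. Six rats per group. Phenylbutazone standard usually at 3.6, 11 and 33 mg/kg.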

Mus musculus = experiment: Analgesic activity in po dosed mouse assessed as inhibition of phenylquinone-induced writhing measured up to 10 mins relative to aspirin; assay type: functional
How it was run: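 Male mice, 18-20 g, dosed orally in aqueous vehicle at time zero. Writhing induced 20 min later by ip injection of 0.25 mL 0.02% phenylquinone, then counted over the next 10 min. Groups of usually 8-10 mice. Aspirin standard given at 16.5, 50 and 150 mg/kg. Relative potency determined graphically or by Finney's methods.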

Rattus norvegicus [2] = experiment: Antiarthritic activity in po dosed rat assessed as inhibition of adjuvant-induced arthritis administered twice daily for 17 days measured on day 18 relative to indomethacin
Rattus norvegicus [3] = experiment: Antiinflammatory activity in po dosed rat assessed as inhibition of carrageenan immersed cotton pellet-induced granuloma administered daily once for 7 days measured one day after last dose relative to indomethacin; assay type: functional
How it was run: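 Two 50-mg cotton pellets, soaked 24 h in 1% carrageenan, dried, then dipped in 1% penicillin G/1% streptomycin, implanted sc dorso-lumbar in 180-200 g rats (one sex per test). Daily oral dosing for 7 days. Next day, pellets with granulomas removed, dried 24 h at 100 °C, weighed. Usually nine rats/group. Indomethacin standard at 0.5, 1, 2, 4 mg/kg/day.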

COC(=O)C(C)c1ccc2c(=O)c3ccccc3ccc2c1 (racemic)
Ratio (Rattus norvegicus [1]): 11
Ratio (Mus musculus): 2

CCN(C)CCOC(=O)C(C)c1ccc2c(=O)c3ccccc3ccc2c1 (racemic)
Ratio (Rattus norvegicus [1]): 20
Ratio (Mus musculus): <2

COC(=O)Cc1ccc2c(=O)c3ccccc3ccc2c1
Ratio (Rattus norvegicus [1]): 3
Ratio (Mus musculus): <1

CC(C(=O)O)c1ccc2c(=O)c3ccccc3ccc2c1 (single isomer, unassigned; (+))
Ratio (Rattus norvegicus [1]): 68
Ratio (Mus musculus): 20

CCCCCCCCCCCCCCCCCCCCOC(=O)C(C)c1ccc2c(=O)c3ccccc3ccc2c1 (racemic)
Ratio (Rattus norvegicus [1]): <=1
Ratio (Mus musculus): <0.5

CC(C(=O)[O-])c1ccc2c(=O)c3ccccc3ccc2c1.[Na+] (stereo not drawn)
Ratio (Rattus norvegicus [1]): 62

CC(O)(C(=O)O)c1ccc2c(=O)c3ccccc3ccc2c1 (racemic)
Ratio (Rattus norvegicus [1]): <0.5
Ratio (Mus musculus): 1.5

CC(C(=O)O)c1ccc2c(=O)c3ccccc3ccc2c1 (racemic)
Ratio (Rattus norvegicus [1]): 44
Ratio (Mus musculus): 12

CC(C)CCOC(=O)C(C)c1ccc2c(=O)c3ccccc3ccc2c1 (racemic)
Ratio (Rattus norvegicus [1]): 6
Ratio (Mus musculus): 1.7

COC(=O)C(C)c1ccc2c(=O)c3ccccc3ccc2c1 (stereo not drawn)
Ratio (Rattus norvegicus [1]): 15
Ratio (Rattus norvegicus [2]): 2

CCN(CC)CCOC(=O)C(C)c1ccc2c(=O)c3ccccc3ccc2c1.Cl (racemic)
Ratio (Rattus norvegicus [1]): 14
Ratio (Mus musculus): 10

C=C(C(=O)O)c1ccc2c(=O)c3ccccc3ccc2c1
Ratio (Rattus norvegicus [1]): 4
Ratio (Mus musculus): 1

CC(C(=O)O)c1ccc2c(=O)c3ccccc3ccc2c1 (single isomer, unassigned; (-))
Ratio (Rattus norvegicus [1]): 1.5
Ratio (Mus musculus): 1.5

O=C(O)Cc1ccc2c(=O)c3ccccc3ccc2c1
Ratio (Rattus norvegicus [1]): 6
Ratio (Mus musculus): 2
Ratio (Rattus norvegicus [3]): 0.1
Ratio (Rattus norvegicus [2]): 0.1

CC(C(=O)OCCN(C)C)c1ccc2c(=O)c3ccccc3ccc2c1 (single isomer, unassigned; (+))
Ratio (Rattus norvegicus [1]): 45

CC(C(=O)OCCN1CCCCC1)c1ccc2c(=O)c3ccccc3ccc2c1 (racemic)
Ratio (Rattus norvegicus [1]): 15
Ratio (Mus musculus): <2

CC(C(=O)OCCN(C)C)c1ccc2c(=O)c3ccccc3ccc2c1 (racemic)
Ratio (Rattus norvegicus [1]): 30
Ratio (Mus musculus): 7

CCC(C(=O)O)c1ccc2c(=O)c3ccccc3ccc2c1 (racemic)
Ratio (Rattus norvegicus [1]): 7
Ratio (Mus musculus): 2

CC(C)(C(=O)O)c1ccc2c(=O)c3ccccc3ccc2c1
Ratio (Rattus norvegicus [1]): 0.5

CCCCCCCCCCCCOC(=O)C(C)c1ccc2c(=O)c3ccccc3ccc2c1 (racemic)
Ratio (Rattus norvegicus [1]): 15
Ratio (Mus musculus): <0.5

CC(C(=O)OCCCCN(C)C)c1ccc2c(=O)c3ccccc3ccc2c1 (racemic)
Ratio (Rattus norvegicus [1]): 7
Ratio (Mus musculus): <3

CC(C(=O)OCCN1CCOCC1)c1ccc2c(=O)c3ccccc3ccc2c1.Cl (racemic)
Ratio (Rattus norvegicus [1]): 9
Ratio (Mus musculus): <1
